Entries after “also recorded” stand apart in the source; their conditions may differ.
Columns and labels:
rat primary islets = experiment: Glucose-dependent insulin secretion in rat islets; type: cell-based, Sprague-Dawley rats; conditions: 1 h
human GPR40/FFAR1 = human GPR40/FFAR1 (Homo sapiens, UniProt O14842); experiment: Intracellular calcium assay; type: cell-based
Outline: (§1)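 CHO-DXB11 cells stably expressing human, mouse or rat GPR40/FFAR1 were grown in Ham's F-12 with 10% heat-inactivated FBS and penicillin/streptomycin in 96-well plates. Test compounds were dissolved in DMSO. Ca2+ increases were measured in duplicate (FLIPR kit, fluorescence imaging reader) and expressed as % of fasiglifam Emax. EC50 was obtained by sigmoidal curve fit; means ± SD of 6 assays.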

mouse GPR40/FFAR1 = mouse GPR40/FFAR1 (Mus musculus, UniProt Q76JU9); experiment: Intracellular calcium assay; type: cell-based
Chain of mouse GPR40/FFAR1 (Q76JU9 whole entry): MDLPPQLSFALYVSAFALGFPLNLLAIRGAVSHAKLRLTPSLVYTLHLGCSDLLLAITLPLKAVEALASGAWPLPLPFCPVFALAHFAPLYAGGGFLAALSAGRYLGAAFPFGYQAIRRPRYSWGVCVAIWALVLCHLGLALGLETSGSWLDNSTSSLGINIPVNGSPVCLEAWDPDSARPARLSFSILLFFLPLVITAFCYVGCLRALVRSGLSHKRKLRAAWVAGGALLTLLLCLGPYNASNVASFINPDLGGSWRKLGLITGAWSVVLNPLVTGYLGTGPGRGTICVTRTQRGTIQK
Outline: as §1

rat GPR40/FFAR1 = rat GPR40/FFAR1 (Rattus norvegicus, UniProt Q8K3T4); experiment: Intracellular calcium assay; type: cell-based
Chain of rat GPR40/FFAR1 (Q8K3T4 whole entry): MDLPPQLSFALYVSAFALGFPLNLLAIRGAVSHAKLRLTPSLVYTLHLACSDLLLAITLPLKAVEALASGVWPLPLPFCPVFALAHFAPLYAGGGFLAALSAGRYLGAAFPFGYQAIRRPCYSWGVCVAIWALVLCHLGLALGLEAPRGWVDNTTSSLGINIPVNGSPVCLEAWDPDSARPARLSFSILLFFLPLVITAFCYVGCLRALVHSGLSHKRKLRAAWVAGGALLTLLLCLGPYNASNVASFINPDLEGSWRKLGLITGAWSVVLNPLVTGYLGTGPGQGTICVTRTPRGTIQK
Outline: as §1

human GPR119 = biological target: T1, human GPR119 (Homo sapiens, UniProt Q8TDV5); experiment: cAMP reporter assay in CHO-K1 cells expressing human GPR119; type: cell-based
T1 sequence (Q8TDV5 1-335): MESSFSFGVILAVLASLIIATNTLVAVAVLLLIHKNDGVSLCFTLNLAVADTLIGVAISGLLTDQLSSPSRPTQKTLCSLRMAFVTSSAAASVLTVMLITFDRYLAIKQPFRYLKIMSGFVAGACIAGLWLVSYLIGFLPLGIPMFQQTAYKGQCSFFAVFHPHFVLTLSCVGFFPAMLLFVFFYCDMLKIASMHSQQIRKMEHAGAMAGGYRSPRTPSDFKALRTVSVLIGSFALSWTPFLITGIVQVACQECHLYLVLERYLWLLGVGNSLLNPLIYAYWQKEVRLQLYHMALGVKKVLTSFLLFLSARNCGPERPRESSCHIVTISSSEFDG
Outline: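 CHO-K1 cells stably expressing human GPR119 were co-transfected with a Cre-luciferase reporter and a renilla luciferase control. Cells were incubated with test compound for 4 h, then lysed. Firefly and renilla luciferase activities were measured in duplicate by dual-luciferase chemiluminescence. AR231453 served as the control agonist.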

human GPR120/FFAR4 = biological target: T2, human GPR120/FFAR4 (Homo sapiens, UniProt Q5NUL3); experiment: Intracellular calcium assay; type: cell-based
T2 sequence (Q5NUL3 1-361): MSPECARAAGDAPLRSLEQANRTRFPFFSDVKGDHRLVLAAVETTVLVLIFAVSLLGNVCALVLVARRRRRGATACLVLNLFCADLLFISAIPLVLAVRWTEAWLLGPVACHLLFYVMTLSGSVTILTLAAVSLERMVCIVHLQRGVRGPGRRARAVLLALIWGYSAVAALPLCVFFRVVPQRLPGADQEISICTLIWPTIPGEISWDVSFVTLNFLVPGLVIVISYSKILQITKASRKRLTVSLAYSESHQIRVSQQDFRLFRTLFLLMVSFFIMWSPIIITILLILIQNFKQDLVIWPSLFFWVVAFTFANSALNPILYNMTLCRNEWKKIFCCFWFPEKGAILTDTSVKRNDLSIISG
Outline: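 CHO-DXB11 cells were stably transfected with human GPR120/FFAR4 and grown in Ham's F-12 with 10% heat-inactivated FBS. Intracellular Ca2+ changes were measured in duplicate with a FLIPR calcium kit on a fluorescence imaging plate reader. Alpha-linolenic acid served as the control agonist.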

PPAR gamma = biological target: T3, PPAR gamma (Homo sapiens, UniProt P37231); experiment: Nuclear receptor reporter activation assay; type: cell-based
T3 sequence (P37231 1-505): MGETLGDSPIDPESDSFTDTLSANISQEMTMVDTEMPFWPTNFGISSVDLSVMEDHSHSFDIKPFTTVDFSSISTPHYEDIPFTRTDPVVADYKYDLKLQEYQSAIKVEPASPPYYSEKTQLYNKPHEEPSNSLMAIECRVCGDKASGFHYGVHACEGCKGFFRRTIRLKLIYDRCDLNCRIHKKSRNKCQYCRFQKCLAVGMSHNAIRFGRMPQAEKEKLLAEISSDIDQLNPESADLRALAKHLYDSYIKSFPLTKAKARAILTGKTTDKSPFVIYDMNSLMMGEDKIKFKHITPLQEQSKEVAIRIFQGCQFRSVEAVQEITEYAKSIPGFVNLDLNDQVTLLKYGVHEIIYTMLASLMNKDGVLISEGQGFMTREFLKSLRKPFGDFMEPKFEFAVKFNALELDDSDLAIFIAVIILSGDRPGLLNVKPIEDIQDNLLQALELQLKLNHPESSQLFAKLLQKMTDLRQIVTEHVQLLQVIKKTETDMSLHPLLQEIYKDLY

[1] = Pharmacokinetic study in rats; type: in vivo, male Sprague-Dawley rats; conditions: rat
Outline: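 Male Sprague-Dawley rats, 7 weeks old, received 3 mg kg−1 intravenously in N,N-dimethylacetamide/PEG400/water (4/4/2). After overnight fasting, others received 0.3, 1, 3 or 10 mg kg−1 orally as a suspension in 1% Tween 80 with 0.5% carboxymethyl cellulose. Plasma levels were analysed by noncompartmental analysis, with bioavailability from AUC. n = 3 per group; mean (SD).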

GPR40/FFAR1 = GPR40/FFAR1 (Mus musculus, UniProt Q76JU9); type: cell-based
Chain of GPR40/FFAR1 (Q76JU9 whole entry): as the sequence (Q76JU9 whole entry) above
Outline: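 CHO-DXB11 cells stably expressing mouse GPR40/FFAR1 were assayed for intracellular Ca2+ increases (FLIPR calcium dye, fluorescence imaging plate reader) in the presence of 10% FBS and 0.5% BSA. Triplicate determinations; means + SD.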

[2] = test system: mouse insulinoma MIN6 cells; experiment: Caspase 3/7 activity in MIN6 cells; type: cell-based; conditions: 72-h exposure
Outline: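 MIN6 mouse insulinoma cells were grown in DMEM with 10% heat-inactivated FBS, penicillin/streptomycin and 0.0005% 2-mercaptoethanol. Cells were exposed to test compound or palmitic acid for 72 h in 10% FBS plus 0.5% BSA. Caspase-3/7 activity was read with a homogeneous fluorogenic caspase-3/7 kit. Triplicate determinations; means + SD.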

Sprague-Dawley rats [3] = experiment: Oral glucose tolerance test in Sprague-Dawley rats; type: in vivo, rat
Outline: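 Male Sprague-Dawley rats, 7–8 weeks old, were fasted overnight and grouped by body weight (n = 10). Vehicle or test compound was given orally 60 min before oral glucose 1 g kg−1. Blood was sampled pre-dose, at −5 min, and at 5, 15, 30, 60 and 120 min. Plasma glucose was measured enzymatically and insulin by ultrasensitive rat insulin ELISA. AUCs covered −5 to 120 min (glucose) and −5 to 60 min (insulin). Dunnett's test; means + SEM.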

Sprague-Dawley rats [4] = experiment: Effects on fasting glucose levels in Sprague-Dawley rats; type: in vivo, rat; conditions: fasted Sprague-Dawley rats
Goto-Kakizaki (GK) rats [5] = experiment: Oral glucose tolerance test in Goto-Kakizaki rats; type: in vivo, rat
Outline: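 Male GK rats, 9–10 weeks old, were fasted overnight and grouped (n = 9–10) by fasting glucose and body weight. Vehicle or test compound was given orally, followed by oral glucose 1 g kg−1 60 min later. Blood was taken pre-dose, at −5 min, and at 5–180 min after glucose. Plasma glucose AUC covered −5 to 180 min and insulin AUC −5 to 60 min. Dunnett's test; means + SEM.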

Goto-Kakizaki (GK) rats [6] = experiment: Chronic 5-week treatment in Goto-Kakizaki rats; type: in vivo, rat
[7] = test system: healthy volunteers and T2DM patients; conditions: cited from earlier work
[8] = ref Tsujihata et al. 2011; Ito et al. 2013; cited from earlier work
[9] = male, Sprague-Dawley, plasma, iv, 3 mg/kg
[10] = male, Sprague-Dawley, plasma, po, 0.3 mg/kg
[11] = male, Sprague-Dawley, plasma, po, 1 mg/kg
[12] = male, Sprague-Dawley, plasma, po, 3 mg/kg
[13] = male, Sprague-Dawley, plasma, po, 10 mg/kg
[14] = 1 mg·kg^−1 p.o., 15 min after glucose challenge
[15] = p.o. 60 min before glucose 1 g kg^−1, vs vehicle

Chain of human GPR40/FFAR1 (O14842 whole entry): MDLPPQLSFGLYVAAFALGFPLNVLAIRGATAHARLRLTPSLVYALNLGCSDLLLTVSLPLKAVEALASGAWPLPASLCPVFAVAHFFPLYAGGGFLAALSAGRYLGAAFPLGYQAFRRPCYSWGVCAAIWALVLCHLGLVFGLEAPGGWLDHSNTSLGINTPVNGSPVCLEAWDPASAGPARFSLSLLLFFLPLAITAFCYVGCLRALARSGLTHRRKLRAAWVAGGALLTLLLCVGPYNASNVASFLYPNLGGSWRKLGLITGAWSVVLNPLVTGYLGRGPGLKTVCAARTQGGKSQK

SMILES: [Cl-].[K+] [KCl, reference compound]
- insulin secretion in low glucose (rat primary islets; KCl positive control, 2 mmol·L^−1 glucose): significantly potentiated insulin secretion
- insulin secretion in high glucose (rat primary islets; KCl positive control, 16 mmol·L^−1 glucose): significantly potentiated insulin secretion

SMILES: Cc1cc(OCCCS(C)(=O)=O)cc(C)c1-c1cccc(COc2ccc(-c3cc(O)n[s+]3[O-])cc2)c1 [MR1704, (R)‐5‐[4‐[3‐[2,6‐Dimethyl‐4‐[3‐(methylsulphonyl)propoxy]‐phenyl]benzyloxy]phenyl]‐isothiazol‐3‐ol 1‐oxide]
- EC50 (human GPR40/FFAR1): 35 ± 6 nM
- EC50 (mouse GPR40/FFAR1): 25 ± 4 nM
- EC50 (rat GPR40/FFAR1): 27 ± 3 nM
- hGPR119 activation (at 3 nmol·L^−1) (human GPR119; at 3 nmol·L^−1 as printed): 1%
- agonistic activity in GPR119-expressing cells (human GPR119; at 3 μmol·L^−1): did not show any agonistic activities
- hGPR120 activation (at 3 nmol·L^−1) (human GPR120/FFAR4; at 3 nmol·L^−1 as printed): 4%
- agonistic activity in GPR120/FFAR4-expressing cells (human GPR120/FFAR4; at 3 μmol·L^−1): did not show any agonistic activities
- PPAR gamma activation (at 3 nmol·L^−1) (PPAR gamma; at 3 nmol·L^−1 as printed): 1%
- agonistic activity in PPAR gamma-expressing cells (PPAR gamma; at 3 μmol·L^−1): did not show any agonistic activities
- AUC(0-inf) [1, 9]: 8960 ng·h/mL
- Vd [1, 9]: 0.584 L/kg
- clearance [1, 9]: 5.62 mL/min/kg
- half-life [1, 9]: 1.92 h
- AUC(0-inf) [1, 10]: 511 ng·h/mL
- Cmax [1, 10]: 102 ng/mL
- Tmax [1, 10]: 0.83 h
- bioavailability [1, 10]: 57%
- half-life [1, 10]: 2.48 h
- AUC(0-inf) [1, 11]: 1450 ng·h/mL
- Cmax [1, 11]: 264 ng/mL
- Tmax [1, 11]: 2.67 h
- bioavailability [1, 11]: 49%
- half-life [1, 11]: 2.1 h
- AUC(0-inf) [1, 12]: 4710 ng·h/mL
- Cmax [1, 12]: 755 ng/mL
- Tmax [1, 12]: 4 h
- bioavailability [1, 12]: 53%
- half-life [1, 12]: 2.13 h
- AUC(0-inf) [1, 13]: 8430 ng·h/mL
- Cmax [1, 13]: 1130 ng/mL
- Tmax [1, 13]: 5.33 h
- bioavailability [1, 13]: 28%
- half-life [1, 13]: 2.08 h
- time at which plasma concentrations reached maximum values ([1]; p.o., all tested doses (0.3-10 mg·kg^−1)): 0.83 to 5.33 h
- insulin secretion in low glucose (rat primary islets; MR1704 3 μmol·L^−1, 2 mmol·L^−1 glucose): but not low glucose conditions
- insulin secretion in high glucose (rat primary islets; MR1704 3 μmol·L^−1, 16 mmol·L^−1 glucose): markedly potentiated insulin secretion in high glucose
- EC50 (GPR40/FFAR1): 210 nM
- caspase 3/7 activity ([2]; even at 10 μmol·L^−1 with 0.5% BSA): did not induce caspase 3/7 activity
- AUC of glucose levels during OGTT (Sprague-Dawley rats [3]; 1 mg·kg^−1 p.o.): significant reduction in the AUC of glucose levels
- plasma insulin secretion during OGTT (Sprague-Dawley rats [3]; [14]): significantly enhanced
- plasma glucose excursion during OGTT (Sprague-Dawley rats [3]; [15]): reduced plasma glucose excursion
- fasting plasma glucose levels (Sprague-Dawley rats [4]; even at 300 mg·kg^−1 p.o., 1 to 12 h after dosing): did not reduce the fasting plasma glucose levels
- AUC of glucose levels during OGTT (Goto-Kakizaki (GK) rats [5]; 1 mg·kg^−1 p.o.): significant reduction in the AUC of glucose levels
- plasma insulin secretion during OGTT (Goto-Kakizaki (GK) rats [5]; [14]): significantly enhanced plasma insulin secretion
- plasma glucose excursion during OGTT (Goto-Kakizaki (GK) rats [5]; [15]): reduced plasma glucose excursion
- glycated hemoglobin (HbA1c) levels, effect in words (Goto-Kakizaki (GK) rats [6]; 3 mg·kg^−1 p.o. once daily, after 5 weeks): significantly reduced glycated hemoglobin (HbA1c) levels
- pancreatic insulin content (Goto-Kakizaki (GK) rats [6]; after 5-week treatment, vs vehicle): without reducing pancreatic insulin content; also recorded: No significant difference was observed
- nonfasting glucose levels (Goto-Kakizaki (GK) rats [6]; at least 1 mg·kg^−1 p.o. once daily, 5 weeks): reduced nonfasting glucose levels
- body weight gain (Goto-Kakizaki (GK) rats [6]; once daily p.o., 5 weeks, vs vehicle-treated group): comparable body weight gain

SMILES: Cc1cc(OCCCS(C)(=O)=O)cc(C)c1-c1cccc(COc2ccc3c(c2)OC[C@H]3CC(=O)O)c1 [fasiglifam]
- glucose-lowering effect ([7]; T2DM patients, ref Burant et al. 2012, Kaku et al. 2013): glucose‐lowering effect
- hepatotoxicity (liver enzyme levels) ([7]; clinical, ref Kaku et al. 2015): increased liver enzyme levels
- clinical parameters of glucose homeostasis ([7]; healthy human adults, ref Leifke et al. 2012): did not affect clinical parameters of glucose homeostasis
- safety and tolerability ([7]; healthy volunteers, ref Naik et al. 2012): safe and well tolerated
- pancreatic toxicity [8]: does not cause pancreatic toxicity

SMILES: COc1ccc(Cl)cc1C(=O)NCCc1ccc(S(=O)(=O)NC(=O)NC2CCCCC2)cc1 [glibenclamide, reference compound]
- fasting plasma glucose levels (Sprague-Dawley rats [4]; glibenclamide 10 mg·kg^−1 p.o.): significantly reduced the fasting plasma glucose levels

SMILES: CCCCCCCCCCCCCCCC(=O)O [palmitic acid, reference compound]
- EC50 (GPR40/FFAR1): 29000 nM
- caspase 3/7 activity ([2]; 300 μmol·L^−1 with 0.5% BSA): induced caspase 3/7 activity
